Bioassay records deposited in PubChem by several laboratories.
An excerpt weighted towards active compounds, which were near 6.8% of everything screened.
HCV core dimer – blocks dimerization of HCV core protein; TR-FRET GST/Flag-core106 dimerization, 1536-well; actives 0.33% (n = 300,000); inhibition, % at 5 µM; AID 1899;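 active means inhibition above the mean of all tested compounds plus 3 SD, set per screening campaign, cut at about 45% in these data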
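System: GST-tagged and Flag-tagged HCV core protein residues 1-106 / Input: core106 proteins, GST 13.5 nM and Flag 17 nM / Buffer or medium: KF-containing HEPES buffer, pH 7.45, DTT, CHAPS, BSA / Probe or stimulus: Eu-anti-GST and XL665-anti-Flag labelled anti-tag antibodies / Schedule: 4 h, 22.5 °C incubation / Technique: TR-FRET 671 and 617 nm emission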
AI-2 QS mod – Vibrio harveyi AI-2 quorum sensing modulation; Vibrio harveyi JMH597 AI-2 luminescence/OD600 ratio, 9 h; stronger effect = lower value; strain lacks LuxN and CqsS sensors; 0 = neutral-control median; activity change, % at 7.5 µM; actives 0.4% (n = 300,000); in the data active means activity change below about -75%, passing the limit was not always enough; inconclusive means no clear call, values can overlap the other calls;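 further: luminescence divided by OD600 gain over 9 h not by final OD600 alone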
HSF-1 act – increases HSF-1 driven luciferase reporter signal; NIH3T3-HGL HSF-1 luciferase reporter, MG132, 8 h; 100% = twice DMSO control signal; activation, % at 9 µM; actives 1.7% (n = 300,000);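 active means mean replicate activation of at least 50% with a set share of replicates each reaching 50%; inconclusive means only one of those two conditions met; inactive means mean below 50% and too few replicates reaching it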
ALR H2O2 inh – human ALR oxidase inhibition via reduced H2O2; purified ALR, DTT oxidation, H2O2 HRP-luminol luminescence; AID 485317; actives 3.8% (n = 290,000); inhibition, % (test concentration not listed); P55789;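 active means mean replicate inhibition above about 79%, with every replicate also reaching it, limit read from the data; inconclusive means only one of the two criteria met; inactive means mean below limit and not every replicate reaching it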
Target sequence (P55789 whole entry, looked up): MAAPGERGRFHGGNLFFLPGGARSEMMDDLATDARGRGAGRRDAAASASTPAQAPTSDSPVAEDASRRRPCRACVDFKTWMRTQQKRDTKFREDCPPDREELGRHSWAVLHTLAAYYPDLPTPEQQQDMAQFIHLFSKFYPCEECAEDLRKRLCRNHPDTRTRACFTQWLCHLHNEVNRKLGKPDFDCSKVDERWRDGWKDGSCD
HSF1 inh – HSF1 inhibition; activity change, negative = inhibition, % at 7.5 µM (by protocol); NIH3T3-HGL HSE-luciferase, MG132-induced, luminescence 8 h; stronger effect = lower value; actives 0.77% (n = 300,000);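 active means more than half of replicate wells show activity change below -50%, luminescence cut by over half; inconclusive means some wells, but at most half, below -50%; inactive means no replicate well below -50%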;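 further: luciferase reports HSF-1 transcriptional activity via heat shock element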
PHOSPHO1 inh – blocks human PHOSPHO1 phosphatase activity; Q8TCT1; recombinant PHOSPHO1, absorbance phosphatase assay; inhibition, % at 13.3 µM; actives 1.1% (n = 290,000); AID 1565; in the data active means inhibition above about 60%
Target sequence (Q8TCT1 whole entry, looked up): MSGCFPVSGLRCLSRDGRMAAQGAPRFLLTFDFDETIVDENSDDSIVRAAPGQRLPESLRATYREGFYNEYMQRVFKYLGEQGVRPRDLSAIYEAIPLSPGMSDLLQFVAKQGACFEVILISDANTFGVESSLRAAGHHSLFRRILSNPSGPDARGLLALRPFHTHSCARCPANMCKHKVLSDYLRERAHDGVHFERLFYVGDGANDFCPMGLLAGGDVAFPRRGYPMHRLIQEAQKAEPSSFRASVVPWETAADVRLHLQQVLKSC
A number is an active result; n = inactive; u = inconclusive; x = not tested or not shown.

SMILES | HCV core dimer | AI-2 QS mod | HSF-1 act | ALR H2O2 inh | HSF1 inh | PHOSPHO1 inh
O=c1[nH]c2ccccc2nc1-c1cccs1 | n | n | n | n | n | n
COCCCN1C(=O)c2[nH]nc(-c3ccccc3O)c2C1c1cccc(Cl)c1 (stereo not drawn) | n | n | 71.1 | n | n | n
Cc1ccc(F)cc1NC(=O)C12CC3CC(C1)CC(n1cnc([N+](=O)[O-])n1)(C3)C2 | n | n | n | n | n | n
CCOc1ccccc1NC(=O)CCS(=O)(=O)c1ccc(Br)cc1 | n | n | n | n | n | n
O=C(CCc1ccc(O)cc1)c1c(O)cc(O)cc1O | n | n | n | n | n | n
CCOc1ccc(N=C2SC(C(=O)Nc3ccccc3C#N)C(N)=C2C(=O)Nc2ccc(Cl)cc2)cc1 (stereo not drawn) | 54.7 | n | n | n | n | n
O=C(N/N=C/c1c[nH]c2ccccc12)C1CC(=O)N(c2ccccc2)C1 (stereo not drawn) | n | n | n | n | n | 72.9
COc1ccc(C)cc1N(C(=O)c1ccc(C#N)cc1)C1=NC(C)(C)CS1 | n | n | n | x | n | n
Cc1cc(C)c2c(=O)[nH]c(SCC(=O)c3ccc(C)c(C)c3)nc2n1 | n | n | n | 98.4 | n | n
CCC(C)NC(=O)c1cc2cc3ccc(OC)cc3nc2o1 (stereo not drawn) | n | n | 63 | n | n | n
COc1cc(OC)c(C2SCCS2)c(OC)c1 | n | n | n | 99 | n | n
Cc1ccc(Nc2c(-c3ccc(N4CCOCC4)cc3)nc3ncccn23)cc1 | n | n | n | n | n | n
O=C(CSc1nnc(-c2ccncc2)o1)N1CCCCCC1 | x | n | n | x | n | 67.6
CC(C)N1CCN(Cc2cccn2-c2ccccn2)CC1CCO (stereo not drawn) | n | n | n | n | n | n
Cc1ccccc1NS(=O)(=O)c1cccc2nonc12 | n | n | n | 96 | n | n
O=C(Nc1nccs1)c1cccc(NC(=O)C(F)(F)F)c1 | n | n | n | n | n | n
CC1CCc2nn(CC(=O)Nc3ccc(F)cc3F)cc2C1 (stereo not drawn) | n | n | n | n | n | n
CN(CC(=O)Nc1ccc(N2CCOCC2)cc1)Cc1c(O)ccc2ccccc12 | n | n | 198 | n | n | n
CCN(Cc1ccccc1)c1ccc(/C=N/N2CCOCC2)cc1 | n | n | n | 98.4 | n | n
CCCCSCCCNC(=O)c1ccc(CS(=O)(=O)c2ccc(OC)cc2)o1 | n | n | n | n | n | n
CC(C)CC(NC(=O)C1CCC(=O)N1C(=O)OCc1ccccc1)C(=O)NC(Cc1ccccc1)C(N)=O (stereo not drawn) | n | n | n | n | n | n
COc1ccc(Br)cc1C1CC(=O)N2CN(C)CSC2=C1C#N (stereo not drawn) | n | n | n | n | n | n
Nc1nc(-c2cc3ccccc3o2)cs1 | n | n | 62.4 | n | n | n
Oc1ccccc1/C=N/Nc1ccccc1 | n | n | n | 98.8 | n | n
O=C(CSc1nc2ccccc2s1)N/N=C/c1cc([N+](=O)[O-])ccc1O | n | n | n | n | n | n
SMILES | HCV core dimer | AI-2 QS mod | HSF-1 act | ALR H2O2 inh | HSF1 inh | PHOSPHO1 inh
O=c1[nH]c(CNCc2cccnc2)nc2ccccc12 | n | n | n | n | n | n
CCOC(=O)c1[nH]c2ccc(C)cc2c1N=CN(CC)CC | n | n | n | 99 | n | n
CC(C)NC(=O)NS(=O)(=O)c1cnccc1N1CCCCC1 | n | n | 51 | x | n | n
CN(CC(=O)Nc1ccccc1Br)Cc1nc2ccccc2c(=O)[nH]1 | n | n | n | n | n | n
C[N+]1(CCCCCCC(=O)/C=N/O)CCCCCC1 | n | n | n | n | n | 82
O=C(CCN1CCOCC1)c1ccc2c(c1)OCCO2 | n | n | n | n | n | n
O=C(CSc1nnc(-c2ccccc2)o1)c1nnc(-c2ccccc2)o1 | n | n | n | n | n | 93.5
O=C(c1cccs1)N1N=C(c2ccccc2)CC1c1ccccc1O (stereo not drawn) | n | n | x | n | x | n
CCOP(=O)(OCC)C(C#N)=C1SCN(c2ccccc2)CS1 | 90 | n | n | 99 | n | x
Cc1nnc(SCC(=O)Nc2nc3ccccc3s2)n(N)c1=O | n | n | n | n | n | n
O=C(Cc1ccccc1F)Nc1ccc(S(=O)(=O)Nc2ncccn2)cc1 | n | -75.7 | n | n | n | n
CC1(C(=O)OCC(=O)Nc2ccc(S(=O)(=O)N3CCOCC3)cc2)CC1(Cl)Cl (stereo not drawn) | x | x | x | n | x | x
COc1cc(OC)c2ccc(=O)oc2c1C(CC(=O)N1CCCC1)c1ccc(N(C)C)cc1 (stereo not drawn) | n | n | n | 99 | n | n
O=C(CSc1nc(O)cc(=O)n1-c1ccccc1)Nc1ccc2c3c(cccc13)CC2 | n | n | u | 99 | n | n
O=C(N/N=C/C1=C(N2CCOCC2)C(=C\c2ccccc2)/CC1)Nc1ccccc1 | n | n | n | n | n | n
CC1=C(CO)C(=O)OC([C@@H](C)C2CC[C@H]3C4C[C@H]5O[C@]56[C@@H](O)C=CC(=O)[C@]6(C)C4CC[C@]23C)C1 (stereo partly drawn) | n | n | 64 | n | n | n
C/C(=C\C(=O)c1ccccc1)Nc1ccc2c(c1)OCO2 | n | n | n | n | n | n
Cn1c(=O)c(C(=O)CN2CC(=O)Nc3ccccc32)c(N)n(Cc2ccccc2)c1=O | n | n | n | n | n | n
CCc1cc(=O)[nH]c(SCc2ccc(C)cc2)n1 | n | n | n | n | n | n
Cc1ccc(N2C(=O)[C@@H]3[C@H](C2=O)C2c4ccccc4C=CN2[C@@H]3C(=O)c2ccco2)cc1 (stereo partly drawn) | x | x | x | x | x | 73.8
Cn1cnnc1SCC(=O)Nc1ccc(N2CCCCC2)cc1 | x | x | x | 99 | x | x
COc1ccc(CNC(=O)C2CCC(CNS(=O)(=O)c3ccc(C)cc3)CC2)cc1 (stereo not drawn) | n | n | n | n | n | n
CC(=O)NCCc1c[nH]c2ccc(OCc3ccccc3)cc12 | n | n | n | n | n | x
COc1ccc(C(=O)N2CCC(n3nccc3NC(=O)C3CCOC3)CC2)cc1 (stereo not drawn) | n | n | n | n | n | n
S=c1[nH]nc(CCc2ccccc2)n1Cc1ccccc1 | n | n | n | n | n | n
SMILES | HCV core dimer | AI-2 QS mod | HSF-1 act | ALR H2O2 inh | HSF1 inh | PHOSPHO1 inh
CCOC(=O)C(=NCC1CCCO1)NNc1ccccc1Cl (stereo not drawn) | n | n | n | n | n | n
Cn1nnc2c[n+](CC(=O)c3ccc4ccccc4c3)cc(Br)c21 | n | n | 93 | n | n | n
Cn1nc(-c2ccc(Cl)cc2)c2cc(C(=O)NCCCN3CCOCC3)sc21 | n | n | n | 95 | n | n
S=c1[nH]ncn1/N=C/c1ccc(Br)cc1 | n | n | n | 98 | n | 96
Cc1cc(C)c2c(=O)[nH]c(SCC(=O)N3CCCCC3)nc2n1 | n | n | n | n | n | n
CC1(C)CC(=O)c2c(O)cc(OCc3ccc([N+](=O)[O-])cc3)cc2O1 | n | n | 95 | n | n | n
COc1ccccc1C(=O)n1nc(-c2ccco2)nc1SC | n | n | n | 98 | n | n
COc1ccc(NS(=O)(=O)c2cccc(C(=O)NNC(=O)c3cncc(Br)c3)c2)cc1 | n | n | n | n | n | x
CCOC(=O)N/N=C\c1ccc(OC(=O)c2ccco2)cc1 | n | n | n | n | n | n
